Here are results for one compound from ChEMBL document CHEMBL4765301, “Discovery of novel TNNI3K inhibitor suppresses pyroptosis and apoptosis in murine myocardial infarction injury” (Eur J Med Chem, 2020).

The source made the active and inactive calls. No cut-off for these calls is given here.

Series [1] has as its target Epidermal growth factor receptor (Homo sapiens) (UniProt P00533). In words: Inhibition of recombinant human EGFR (696 to end residues) assessed as residual activity at 1 uM using poly(Glu, Tyr) 4:1 as substrate incubated for 40 mins by [gamma-33P]-ATP scintillation counting based radiometry assay relative to control.
For series [2], the target named is Vascular endothelial growth factor receptor 2 (Homo sapiens) (UniProt P35968). In words: Inhibition of recombinant human KDR (790 to end residues) assessed as residual activity at 1 uM using myelin basic protein as substrate incubated for 40 mins by [gamma-33P]-ATP scintillation counting based radiometry assay relative to control.
Sequence of Vascular endothelial growth factor receptor 2 (Homo sapiens) (P35968 whole entry): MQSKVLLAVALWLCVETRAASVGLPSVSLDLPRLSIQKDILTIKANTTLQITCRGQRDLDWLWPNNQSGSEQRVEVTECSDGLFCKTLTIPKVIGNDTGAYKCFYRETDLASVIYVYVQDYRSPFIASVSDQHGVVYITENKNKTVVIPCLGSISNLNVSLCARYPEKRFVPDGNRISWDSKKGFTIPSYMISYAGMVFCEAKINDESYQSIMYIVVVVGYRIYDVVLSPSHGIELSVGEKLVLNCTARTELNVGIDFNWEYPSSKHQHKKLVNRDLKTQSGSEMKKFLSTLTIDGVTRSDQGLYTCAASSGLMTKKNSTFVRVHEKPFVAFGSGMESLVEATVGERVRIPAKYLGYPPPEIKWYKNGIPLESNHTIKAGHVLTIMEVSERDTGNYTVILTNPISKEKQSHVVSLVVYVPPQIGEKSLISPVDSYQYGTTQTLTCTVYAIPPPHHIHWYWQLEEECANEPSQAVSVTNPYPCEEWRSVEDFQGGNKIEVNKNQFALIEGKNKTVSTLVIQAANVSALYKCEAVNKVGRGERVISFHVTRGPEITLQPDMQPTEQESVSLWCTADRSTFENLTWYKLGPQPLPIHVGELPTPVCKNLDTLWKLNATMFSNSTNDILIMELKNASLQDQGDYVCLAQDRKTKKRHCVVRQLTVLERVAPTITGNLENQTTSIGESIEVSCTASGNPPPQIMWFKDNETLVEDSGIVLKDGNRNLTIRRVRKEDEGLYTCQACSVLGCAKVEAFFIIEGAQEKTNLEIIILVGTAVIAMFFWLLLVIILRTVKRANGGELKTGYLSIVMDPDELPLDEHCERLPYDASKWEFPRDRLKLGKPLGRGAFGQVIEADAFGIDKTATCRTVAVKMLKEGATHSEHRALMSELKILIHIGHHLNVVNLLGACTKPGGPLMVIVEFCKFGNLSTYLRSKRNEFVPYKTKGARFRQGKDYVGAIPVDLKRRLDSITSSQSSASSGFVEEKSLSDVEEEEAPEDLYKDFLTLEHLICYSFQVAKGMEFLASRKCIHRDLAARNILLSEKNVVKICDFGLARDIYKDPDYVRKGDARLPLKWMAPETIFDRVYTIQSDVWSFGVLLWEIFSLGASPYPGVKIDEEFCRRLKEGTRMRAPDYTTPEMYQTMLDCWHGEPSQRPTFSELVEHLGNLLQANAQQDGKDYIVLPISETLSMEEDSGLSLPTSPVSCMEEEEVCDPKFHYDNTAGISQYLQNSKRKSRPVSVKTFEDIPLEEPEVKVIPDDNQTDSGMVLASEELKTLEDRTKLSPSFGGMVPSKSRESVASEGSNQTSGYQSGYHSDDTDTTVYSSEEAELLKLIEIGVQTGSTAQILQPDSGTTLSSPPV
Series [3] concerns H9c2. Description: Cytoprotective activity against OGD-induced cell death in rat H9c2 cells assessed as cell viability at 1 uM incubated for 24 hrs by MTT assay (reference value: 42.08 to 49.11 %). It is filed as functional. The following applies: read-out: Activity.
The test system of series [4] is H9c2. In words: Cytoprotective activity against OGD-induced cell death in rat H9c2 cells assessed as cell viability at 10 uM incubated for 24 hrs by MTT assay (reference value: 42.08 to 49.11 %). It is filed as functional. The following applies: read-out: Activity. A general note: Tetrazolium dyes change colour on reduction, which living cells bring about.
The test system of series [5] is H9c2. Description: Inhibition of OGD-induced apoptosis in rat H9c2 cells incubated for 24 hrs by annexinV-FITC and PI staining based flow cytometry analysis. It is filed as functional, cell-based. The following applies: dose 0.5-1 µM. Background: In flow cytometry, cells or beads pass a laser one at a time.
In series [6] the test system is H9c2. In words: Inhibition of OGD-induced apoptosis in rat H9c2 cells assessed as viable cells at 0.5 uM incubated for 24 hrs by annexinV-FITC and PI staining based flow cytometry analysis (reference value: 85 %). It is filed as functional.
The test system of series [7] is H9c2. Description: Inhibition of OGD-induced apoptosis in rat H9c2 cells assessed as late apoptotic cells at 0.5 uM incubated for 24 hrs by annexinV-FITC and PI staining based flow cytometry analysis (reference value: 9 %). It is filed as functional.
The subject of series [8] is H9c2. Description: Inhibition of OGD-induced apoptosis in rat H9c2 cells assessed as viable cells at 1 uM incubated for 24 hrs by annexinV-FITC and PI staining based flow cytometry analysis (reference value: 85 %). It is filed as functional.
Series [9] relates to H9c2. Description: Inhibition of OGD-induced apoptosis in rat H9c2 cells assessed as necrotic cells at 1 uM incubated for 24 hrs by annexinV-FITC and PI staining based flow cytometry analysis (reference value: 2.45 %). It is filed as functional.
Series [10] has as its system H9c2. Description: Cytoprotective activity against OGD-induced cell death in rat H9c2 cells assessed as cell viability incubated for 24 hrs by LDH release assay. The class given is functional, cell-based. The note with it: dose 0.5-1 µM. In a few lines:
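OGD-exposed H9c2 cells were treated with 0.5 or 1.0 µM inhibitor for 24 h. LDH released into the culture medium was measured with a commercial LDH cytotoxicity kit.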
On the technique in general: Release of lactate dehydrogenase indicates damage to the cell membrane.

The subject of series [11] is H9c2. Description: Inhibition of OGD-induced apoptosis in rat H9c2 cells assessed as reduction in cytochromeC level by Western blot analysis. The class given is functional, cell-based. The following applies: dose 0.5-1 µM. The essentials:
(§1)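 H9c2 cells under OGD were treated with saline or 0.5 or 1.0 µM inhibitor. Cells were trypsinised, washed in cold PBS, lysed in RIPA with sonication and centrifuged 30 min. Total protein was quantified and separated by SDS-PAGE, then transferred to PVDF. Blots were probed with primary and secondary antibodies and detected by ECL.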

For series [12], the system named is H9c2. In words: Inhibition of OGD-induced apoptosis in rat H9c2 cells assessed as reduction in NLRP3 level at 0.5 to 1 uM by Western blot analysis. It is filed as functional, cell-based. The following applies: dose 0.5-1 µM. In a few lines: as §1
Series [13] relates to H9c2. In words: Inhibition of OGD-induced apoptosis in rat H9c2 cells assessed as reduction in ASC level at 0.5 to 1 uM by Western blot analysis. The class given is functional, cell-based. The note with it: dose 0.5-1 µM. In a few lines: as §1
The subject of series [14] is H9c2. Description: Inhibition of OGD-induced apoptosis in rat H9c2 cells assessed as reduction in IL-1beta level at 0.5 to 1 uM by Western blot analysis. The note with it: dose 0.5-1 µM. It is filed as functional, cell-based. In a few lines: as §1
Series [15] has as its system H9c2. Description: Inhibition of OGD-induced apoptosis in rat H9c2 cells assessed as reduction in proIL-1beta level at 0.5 to 1 uM by Western blot analysis. The class given is functional, cell-based. The note with it: dose 0.5-1 µM. The essentials:
as §1

In series [16] the test system is H9c2. In words: Inhibition of OGD-induced apoptosis in rat H9c2 cells assessed as reduction in caspase1 level at 0.5 to 1 uM by immunofluorescence staining based fluorescence microscopy. It is filed as functional, cell-based. The following applies: dose 0.5-1 µM. The essentials: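 In OGD-exposed H9c2 cells treated with 0.5 or 1.0 µM inhibitor, intracellular distribution and co-localisation of caspase-1 and NLRP3 were assessed by immunofluorescence microscopy.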

The test system of series [17] is Mus musculus. Description: Cardioprotective activity in C57BL/6 mouse model of myocardial infarction assessed as reduction in scar tissue at 25 mg/kg, ip administered for 28 days and measured on day 28 by masson staining based fluorescence microscopy. The class given is functional, organism-based. The note with it: time 28.0 day. The essentials: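 MI made in male C57BL/6 mice (5-6 weeks) by permanent LAD ligation under ip ketamine (100mg/kg)/xylazine (10mg/kg), ventilated. Groups: sham, saline (NS), inhibitor 25 mg/kg ip every two days, n=4. Hearts examined after 28 days; TTC, Masson's trichrome and H&E staining of sections for infarct, collagen/scar, LV inflammatory cells and dilatation.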

The test system of series [18] is Mus musculus. Description: In vivo inhibition of TNNI3K in C57BL/6 mouse at 25 mg/kg, ip administered for 28 days and measured on day 28 by immunohistochemical staining based fluorescence microscopy. It is filed as functional, organism-based. The note with it: time 28.0 day. In a few lines: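 Male C57BL/6 mice (5-6 weeks) with LAD-ligation MI; sham, saline or 25 mg/kg ip every two days, n=4, 28 days. Heart sections given EDTA (pH 8.0) or citrate (pH 6.0) microwave antigen retrieval, then primary antibody 30-40 min at 37°C. Detection by HRP polymer secondary with DAB (IHC) or fluorescent secondary (IF). Positive cells were quantified.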

Series [19] in a line: Toxicity in C57BL/6 mouse assessed as effect on morphology of main organs at 25 mg/kg, ip administered for 28 days and observed on day 28 by H and E staining based fluorescence microscopy. It is filed as organism-based. The following applies: in vivo, 672 h, time 28 day. In a few lines:
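Main organs of MI-model C57BL/6 mice, given 25 mg/kg ip every two days or sham-operated, examined by H&E staining of tissue sections for morphology.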

One may read the inhibition as the drop in the measured response relative to a control, in per cent.

Sequence of Epidermal growth factor receptor (Homo sapiens) (P00533 whole entry): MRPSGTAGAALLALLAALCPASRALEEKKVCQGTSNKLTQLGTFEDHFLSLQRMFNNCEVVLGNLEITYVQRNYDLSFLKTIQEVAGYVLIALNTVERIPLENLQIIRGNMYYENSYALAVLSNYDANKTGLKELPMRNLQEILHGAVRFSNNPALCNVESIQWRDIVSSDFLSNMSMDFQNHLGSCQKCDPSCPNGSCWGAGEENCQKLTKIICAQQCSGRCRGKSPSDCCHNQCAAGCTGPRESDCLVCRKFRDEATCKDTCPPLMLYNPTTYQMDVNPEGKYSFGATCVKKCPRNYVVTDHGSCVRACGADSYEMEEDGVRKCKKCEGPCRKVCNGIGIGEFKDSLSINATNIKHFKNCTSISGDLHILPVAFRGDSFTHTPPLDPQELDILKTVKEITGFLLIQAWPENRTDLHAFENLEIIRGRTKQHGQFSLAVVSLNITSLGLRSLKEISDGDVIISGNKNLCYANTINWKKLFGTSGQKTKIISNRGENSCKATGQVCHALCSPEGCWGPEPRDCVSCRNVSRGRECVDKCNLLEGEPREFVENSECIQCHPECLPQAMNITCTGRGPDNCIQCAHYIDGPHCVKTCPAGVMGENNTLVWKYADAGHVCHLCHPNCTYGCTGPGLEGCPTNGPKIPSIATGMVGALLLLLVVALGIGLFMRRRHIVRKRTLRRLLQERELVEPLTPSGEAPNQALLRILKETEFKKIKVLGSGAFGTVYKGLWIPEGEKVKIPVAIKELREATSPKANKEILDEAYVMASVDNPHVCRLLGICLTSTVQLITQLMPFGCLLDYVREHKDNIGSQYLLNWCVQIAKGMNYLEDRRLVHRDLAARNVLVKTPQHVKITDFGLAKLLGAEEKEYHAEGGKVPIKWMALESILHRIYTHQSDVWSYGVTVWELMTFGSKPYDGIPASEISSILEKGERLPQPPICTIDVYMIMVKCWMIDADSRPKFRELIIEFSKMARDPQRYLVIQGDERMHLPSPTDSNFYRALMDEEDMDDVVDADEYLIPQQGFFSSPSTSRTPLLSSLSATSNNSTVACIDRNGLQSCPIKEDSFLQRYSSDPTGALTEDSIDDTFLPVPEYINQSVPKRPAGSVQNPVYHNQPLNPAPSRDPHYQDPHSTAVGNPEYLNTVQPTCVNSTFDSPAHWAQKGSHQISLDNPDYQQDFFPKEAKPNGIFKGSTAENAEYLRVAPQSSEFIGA

Take `CN(C)CCCN1CCc2c(sc3ncnc(Nc4ccc(N(C)C)c(NC(=O)c5ccco5)c4)c23)C1`: the Activity in [1] is 81%; in series [2], 80%; in the series with H9c2 [10], “Dose-dependent effect”; in [19], “Non-Toxic”. The viability at 1 µM with H9c2 [3] turned out to be 73.8%. Moreover, in the series on H9c2 [4], the viability at 10 µM came to 89%. The inhibition result in the series on H9c2 [5] and in the series with H9c2 [11] was “Dose-dependent effect” throughout. The inhibition at 0.5 µM in the series with H9c2 [6] was determined as 87%; in the series with H9c2 [7], 7.15%. The inhibition at 1 µM was 90.7% in the series on H9c2 [8] and 1.07% in the series on H9c2 [9]. For the same compound, the inhibition result in the series on H9c2 [12], in the series on H9c2 [13], in the series on H9c2 [14], in the series with H9c2 [16] and in the series on Mus musculus [18] was “Active” each time. The inhibition entry in the series with H9c2 [15] was “inactive”. Moreover, the result in the series on Mus musculus [17] was Active.
